Laboratory results: ChEMBL document CHEMBL3414422, “Synthesis of new steroidal inhibitors of P-glycoprotein-mediated multidrug resistance and biological evaluation on K562/R7 erythroleukemia cells” (J Med Chem, 2015)

Columns and labels:
K562/R7 = assay: Inhibition of p-gp (unknown origin) in doxorubicin-resistant human K562/R7 cells assessed as increase in daunorubicin accumulation measured as fluorescence ratio at 10 uM incubated for 1 hr with 10 uM daunorubicin by flow cytometry relative to control; format: cell-based
Summary of the method: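 Resistant K562/R7 cells ([…]) incubated 1 h at 37 °C in RPMI 1640 with daunorubicin 10 µM, with or without steroid at 10 µM; intracellular fluorescence read by flow cytometry. Accumulation index = daunorubicin fluorescence ratio with/without modulator. Cyclosporin A as positive control. Duplicates, at least three separate experiments.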

[1] = Intrinsic cytotoxicity against human K562 cells assessed as cell survival […] by MTT assay; format: cell-based; details: read-out: Survival

CC(=O)[C@@]1(O)CC[C@H]2[C@@H]3CCC4=CC(=O)CC[C@]4(C)[C@H]3CC[C@@]21C
Ratio (K562/R7): 1

CC(=O)[C@H]1CC[C@H]2[C@@H]3[C@H](OC(=O)c4ccccc4)C[C@@H]4CC(=O)CC[C@]4(C)[C@H]3CC[C@]12C
Ratio (K562/R7): 2.2

CC(=O)[C@H]1CC[C@H]2[C@H]3[C@H]([C@H](O[C@@H]4CCCCO4)C[C@]12C)[C@@]1(C)CCC(=O)C[C@H]1C[C@H]3OC(=O)c1ccccc1
Ratio (K562/R7): 2.9
viability [1]: 80.8%

CC(=O)[C@H]1CC[C@H]2[C@H]3[C@H]([C@H](O[C@H]4CCCCO4)C[C@]12C)[C@@]1(C)CCC(=O)C[C@H]1C[C@H]3OC1CCCCO1 (mixture of isomers)
Ratio (K562/R7): 2.5
viability [1]: 84.4%

CC(=O)[C@H]1CC[C@H]2[C@H]3[C@H]([C@H](OC(=O)c4ccccc4)C[C@]12C)[C@@]1(C)CCC(=O)C[C@H]1C[C@H]3O
Ratio (K562/R7): 2.3
viability [1]: 81.1%

COCO[C@H]1C[C@H]2[C@@H]([C@H](O)C[C@@H]3CC(=O)CC[C@@]32C)[C@@H]2CC[C@H](C(C)CCC(=O)OC)[C@@]12C (some centres not stated)
Ratio (K562/R7): 2.1
viability [1]: 84.7%

COCO[C@@H]1C[C@@H]2CC(=O)CC[C@]2(C)[C@H]2C[C@H](O)[C@]3(C)[C@@H](C(C)CCC(=O)OC)CC[C@H]3[C@H]12 (some centres not stated)
Ratio (K562/R7): 1.8
viability [1]: 95.7%

CC(=O)[C@@]1(O[C@H]2CCCCO2)CC[C@H]2[C@@H]3CC[C@@H]4CC(=O)CC[C@]4(C)[C@H]3CC[C@@]21C
Ratio (K562/R7): 2.4

COCCCC(C)[C@H]1CC[C@H]2[C@@H]3[C@H](OC(=O)c4ccccc4)C[C@@H]4CC(=O)CC[C@]4(C)[C@H]3C[C@H](O[C@@H]3CCCCO3)[C@]12C (some centres not stated)
Ratio (K562/R7): 2.4
viability [1]: 54.4%

CC(=O)[C@@]1(O[C@@H]2CCCCO2)CC[C@H]2[C@@H]3CC[C@@H]4CC(=O)CC[C@]4(C)[C@H]3[C@H](O[C@H]3CCCCO3)C[C@@]21C
Ratio (K562/R7): 2.5
viability [1]: 67.9%

COCCCC(C)[C@H]1CC[C@H]2[C@@H]3[C@H](O[C@H]4CCCCO4)C[C@@H]4CC(=O)CC[C@]4(C)[C@H]3C[C@H](OC(=O)c3ccccc3)[C@]12C (some centres not stated)
Ratio (K562/R7): 3.1
viability [1]: 56.3%

CC(=O)[C@H]1CC[C@H]2[C@H]3[C@H]([C@H](OC(=O)c4ccccc4)C[C@]12C)[C@@]1(C)CCC(=O)C[C@H]1C[C@H]3O[C@@H]1CCCCO1
Ratio (K562/R7): 2.8
viability [1]: 61.5%

CC(=O)[C@@]1(O)CC[C@H]2[C@@H]3CC[C@@H]4CC(=O)CC[C@]4(C)[C@H]3CC[C@@]21C
Ratio (K562/R7): 1.1

CC#C[C@]1(O)CC[C@H]2[C@@H]3CCC4=CC(=O)CCC4=C3[C@@H](c3ccc(N(C)C)cc3)C[C@@]21C [MIFEPRISTONE]
Ratio (K562/R7): 2.4
viability [1]: 95.6%

CC(=O)[C@@]1(O[C@@H]2CCCCO2)CC[C@H]2[C@@H]3CCC4=CC(=O)CC[C@]4(C)[C@H]3CC[C@@]21C
Ratio (K562/R7): 2.4

COCO[C@@H]1C[C@@H]2CC(=O)CC[C@]2(C)[C@H]2C[C@H](OC(=O)c3ccccc3)[C@]3(C)[C@@H](C(C)CCC(=O)OC)CC[C@H]3[C@H]12 (some centres not stated)
Ratio (K562/R7): 3.8
viability [1]: 43.5%

COCCCC(C)[C@H]1CC[C@H]2[C@@H]3[C@H](OC(=O)c4ccccc4)C[C@@H]4CC(=O)CC[C@]4(C)[C@H]3C[C@H](O[C@H]3CCCCO3)[C@]12C (some centres not stated)
Ratio (K562/R7): 2.2
viability [1]: 75.8%

COC(=O)CCC(C)[C@H]1CC[C@H]2[C@@H]3[C@H](OC4=CCOCC4)C[C@@H]4CC(=O)CC[C@]4(C)[C@H]3C[C@H](OC3=CCOCC3)[C@]12C (some centres not stated)
Ratio (K562/R7): 3.7
viability [1]: 76.3%

CC(=O)[C@H]1CC[C@H]2[C@@H]3CC[C@@H]4CC(=O)CC[C@]4(C)[C@H]3[C@H](O[C@H]3CCCCO3)C[C@]12C
Ratio (K562/R7): 2.5

COC(=O)CCC(C)[C@H]1CC[C@H]2[C@@H]3[C@H](OC(=O)c4ccccc4)C[C@@H]4CC(=O)CC[C@]4(C)[C@H]3C[C@H](OC(=O)c3ccccc3)[C@]12C (some centres not stated)
Ratio (K562/R7): 1.5
viability [1]: 57.3%

CC(=O)[C@H]1CC[C@H]2[C@@H]3CC[C@H]4CC(=O)CC[C@]4(C)[C@H]3CC[C@]12C
Ratio (K562/R7): 1

CC(=O)[C@H]1CC[C@H]2[C@H]3[C@H]([C@H](O[C@H]4CCCCO4)C[C@]12C)[C@@]1(C)CCC(=O)C[C@H]1C[C@H]3OC(=O)c1ccccc1
Ratio (K562/R7): 2.3
viability [1]: 100%

COCCCC(C)[C@H]1CC[C@H]2[C@@H]3[C@H](O[C@@H]4CCCCO4)C[C@@H]4CC(=O)CC[C@]4(C)[C@H]3C[C@H](OC(=O)c3ccccc3)[C@]12C (some centres not stated)
Ratio (K562/R7): 3.4
viability [1]: 51%

COC(=O)CCC(C)[C@H]1CC[C@H]2[C@@H]3[C@H](O)C[C@@H]4CC(=O)CC[C@]4(C)[C@H]3C[C@H](O)[C@]12C (some centres not stated)
Ratio (K562/R7): 1.5

CC(=O)[C@H]1CC[C@H]2[C@H]3[C@H]([C@H](O[C@H]4CCCCO4)C[C@]12C)[C@@]1(C)CCC(=O)C[C@@H]1C[C@H]3OC(=O)c1ccccc1
Ratio (K562/R7): 2.3

CC(=O)[C@H]1CC[C@H]2[C@@H]3CC[C@@H]4CC(=O)CC[C@]4(C)[C@H]3[C@H](O)C[C@]12C
Ratio (K562/R7): 1

COc1ccc(CCN(C)CCCC(C#N)(c2ccc(OC)c(OC)c2)C(C)C)cc1OC (configuration not stated)
viability [1]: 93.3%

CC(=O)[C@@]1(O[C@@H]2CCCCO2)CC[C@H]2[C@@H]3CC[C@@H]4CC(=O)CC[C@]4(C)[C@H]3CC[C@@]21C
Ratio (K562/R7): 2.3

COC(=O)CCC(C)[C@H]1CC[C@H]2[C@@H]3[C@H](OC(=O)c4ccccc4)C[C@@H]4CC(=O)CC[C@]4(C)[C@H]3C[C@H](O[C@H]3CCCCO3)[C@]12C (some centres not stated)
Ratio (K562/R7): 2.7
viability [1]: 53.5%

CC(=O)[C@H]1CC[C@H]2[C@H]3[C@H]([C@H](O)C[C@]12C)[C@@]1(C)CCC(=O)C[C@H]1C[C@H]3O
Ratio (K562/R7): 1.1

CC(=O)[C@@]1(O)CC[C@H]2[C@@H]3CC[C@@H]4CC(=O)CC[C@]4(C)[C@H]3[C@H](O)C[C@@]21C
Ratio (K562/R7): 1

COC(=O)CCC(C)[C@H]1CC[C@H]2[C@@H]3[C@H](OC(=O)c4ccccc4)C[C@@H]4CC(=O)CC[C@]4(C)[C@H]3C[C@H](O[C@@H]3CCCCO3)[C@]12C (some centres not stated)
Ratio (K562/R7): 2.1
viability [1]: 56.4%

COC(=O)CCC(C)[C@H]1CC[C@H]2[C@@H]3[C@H](OC4CCCCO4)C[C@@H]4CC(=O)CC[C@]4(C)[C@H]3C[C@H](OC3CCCCO3)[C@]12C (mixture of isomers)
Ratio (K562/R7): 3.5
viability [1]: 63.2%

CC(=O)[C@H]1CC[C@H]2[C@H]3[C@H]([C@H](O)C[C@]12C)[C@@]1(C)CCC(=O)C[C@H]1C[C@H]3OC(=O)c1ccccc1
Ratio (K562/R7): 1.4
viability [1]: 92.9%

COC(=O)CCC(C)[C@H]1CC[C@H]2[C@@H]3[C@H](O[C@H]4CCCCO4)C[C@@H]4CC(=O)CC[C@]4(C)[C@H]3C[C@H](OC(=O)c3ccccc3)[C@]12C (some centres not stated)
Ratio (K562/R7): 3.3
viability [1]: 44.6%

COCCCC(C)[C@H]1CC[C@H]2[C@@H]3[C@H](OC(=O)c4ccccc4)C[C@@H]4CC(=O)CC[C@]4(C)[C@H]3C[C@H](OC(=O)c3ccccc3)[C@]12C (some centres not stated)
Ratio (K562/R7): 1.7
viability [1]: 50.7%

CC(=O)[C@H]1CC[C@H]2[C@@H]3CCC4=CC(=O)CC[C@]4(C)[C@H]3CC[C@]12C [PROGESTERONE]
Ratio (K562/R7): 1.2
viability [1]: 81.6%

COCO[C@H]1C[C@H]2[C@@H]([C@H](OC(=O)c3ccccc3)C[C@@H]3CC(=O)CC[C@@]32C)[C@@H]2CC[C@H](C(C)CCC(=O)OC)[C@@]12C (some centres not stated)
Ratio (K562/R7): 2.9
viability [1]: 49.7%

CC(=O)[C@H]1CC[C@H]2[C@H]3[C@H]([C@H](OC(=O)c4ccccc4)C[C@]12C)[C@@]1(C)CCC(=O)C[C@H]1C[C@H]3O[C@H]1CCCCO1
Ratio (K562/R7): 2.6
viability [1]: 70.5%

CC(=O)[C@H]1CC[C@H]2[C@@H]3CC[C@@H]4CC(=O)CC[C@]4(C)[C@H]3[C@H](O[C@@H]3CCCCO3)C[C@]12C
Ratio (K562/R7): 2.5

CC(=O)[C@H]1CC[C@H]2[C@H]3[C@H]([C@H](OC(=O)c4ccccc4)C[C@]12C)[C@@]1(C)CCC(=O)C[C@@H]1C[C@H]3OC(=O)c1ccccc1
Ratio (K562/R7): 2.5
viability [1]: 71.1%

CC(=O)[C@H]1CC[C@H]2[C@H]3[C@H]([C@H](O[C@@H]4CCCCO4)C[C@]12C)[C@@]1(C)CCC(=O)C[C@H]1C[C@H]3OC1CCCCO1 (mixture of isomers)
Ratio (K562/R7): 2.6
viability [1]: 86.7%

CC(=O)[C@H]1CC[C@H]2[C@H]3[C@H]([C@H](OC(=O)c4ccccc4)C[C@]12C)[C@@]1(C)CCC(=O)C[C@H]1C[C@H]3OC(=O)c1ccccc1
Ratio (K562/R7): 2.5
viability [1]: 66.4%

CC(=O)[C@H]1CC[C@H]2[C@@H]3CCC4=CC(=O)CC[C@]4(C)[C@H]3[C@H](O)C[C@]12C
Ratio (K562/R7): 1

CC(=O)[C@H]1CC[C@H]2[C@@H]3CC[C@@H]4CC(=O)CC[C@]4(C)[C@H]3CC[C@]12C
Ratio (K562/R7): 1.2

CC(=O)[C@@]1(O[C@H]2CCCCO2)CC[C@H]2[C@@H]3CCC4=CC(=O)CC[C@]4(C)[C@H]3CC[C@@]21C
Ratio (K562/R7): 2.8

CC(=O)[C@H]1CC[C@H]2[C@@H]3CCC4=CC(=O)CC[C@]4(C)[C@H]3[C@H](O[C@H]3CCCCO3)C[C@]12C
Ratio (K562/R7): 2.4

CC(=O)[C@H]1CC[C@H]2[C@@H]3[C@H](OC4CCCCO4)C[C@@H]4CC(=O)CC[C@]4(C)[C@H]3CC[C@]12C (mixture of isomers)
Ratio (K562/R7): 2.4

C[C@]12CC[C@H]3[C@@H](CCC4=CC(=O)CC[C@@]43C)[C@@H]1CC[C@@H]2C(=O)COC1CCCCO1 (mixture of isomers)
Ratio (K562/R7): 1.6
